Compound activity: PubChem, several laboratories
The list is not random: actives were taken first. Their share in the collection is about 3.4%.
Mdm2 ligase inh – blocks human Mdm2 ubiquitin ligase activity; signal enhancement, % at 5 µM; AID 1230; cell-based MDM2 ubiquitination luciferase reporter, 2 h; 0 = plate control, 100 = twice control, blank-subtracted; hit rate 0.11% among 210,000; Q00987;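 active = signal enhancement of 30% or more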;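 also: luminescence tracks abundance of the self-degrading MDM2-luciferase fusion protein; higher signal means inhibition of MDM2 E3 ligase activity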
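Assay system: stable mammalian line carrying autodegrading MDM2–luciferase fusion reporter; amount: 2000 cells seeded into each well; buffer or medium: DMEM; benchmarks: plate control and blank wells; signal: luciferase luminescence; timing: 2 h compound exposure at 37 °C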
p97 ATPase inh – inhibitors of human p97 ATPase; inhibition, % at 8 µM; hit rate 0.42% among 220,000; recombinant p97 ATPase, Kinase-Glo ATP luminescence, 3 h; in the data active = inhibition above about 15%;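 also: 0% = DMSO vehicle and 100% = wells lacking enzyme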
PKD1 kinase inh – blocks activity of human protein kinase D1 | Q15139 | PKD1 kinase fluorescence polarization assay | inhibition, % (test concentration not listed) | hit rate 0.056% among 200,000; in the data active = inhibition above about 50%
Target sequence (Q15139 whole entry, looked up): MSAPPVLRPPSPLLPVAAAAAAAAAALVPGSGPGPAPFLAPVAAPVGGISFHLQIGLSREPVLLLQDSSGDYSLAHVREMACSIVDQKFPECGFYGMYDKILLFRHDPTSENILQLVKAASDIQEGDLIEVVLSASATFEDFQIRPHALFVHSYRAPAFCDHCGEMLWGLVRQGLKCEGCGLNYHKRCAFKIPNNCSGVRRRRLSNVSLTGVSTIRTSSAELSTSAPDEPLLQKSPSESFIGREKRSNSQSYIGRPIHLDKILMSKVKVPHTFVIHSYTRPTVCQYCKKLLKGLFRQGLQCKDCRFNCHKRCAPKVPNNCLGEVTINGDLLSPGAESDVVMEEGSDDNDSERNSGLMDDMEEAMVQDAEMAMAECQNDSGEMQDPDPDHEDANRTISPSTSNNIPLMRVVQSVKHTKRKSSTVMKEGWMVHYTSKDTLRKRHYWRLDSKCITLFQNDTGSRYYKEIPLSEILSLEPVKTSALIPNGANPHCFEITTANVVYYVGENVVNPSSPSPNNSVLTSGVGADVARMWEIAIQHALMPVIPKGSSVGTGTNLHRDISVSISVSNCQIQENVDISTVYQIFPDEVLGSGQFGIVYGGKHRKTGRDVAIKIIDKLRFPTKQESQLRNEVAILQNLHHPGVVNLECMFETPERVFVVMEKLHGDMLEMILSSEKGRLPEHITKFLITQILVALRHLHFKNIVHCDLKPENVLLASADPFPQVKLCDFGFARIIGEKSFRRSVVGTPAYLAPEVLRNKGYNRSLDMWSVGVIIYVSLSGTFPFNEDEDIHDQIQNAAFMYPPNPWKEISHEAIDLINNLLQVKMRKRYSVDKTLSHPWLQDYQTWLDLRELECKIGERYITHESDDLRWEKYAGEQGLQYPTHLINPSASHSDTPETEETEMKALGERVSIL
Redox H2O2 prof – compounds producing H2O2 with reducing agent – biochemical, NIH compound library profiling, artefact control for MLSCN library redox annotation, primary screen | DTT-dependent redox cycling H2O2, phenol red/HRP absorbance; 100% = 100 µM peroxide control, 0% = buffer | activation, % at 10 µM | hit rate 0.03% among 200,000;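 active = activation of at least 50% relative to the plate's high and low controls in the primary single-dose screen; inactive = activation below 50%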;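 also: compound incubated with DTT at 0.8 mM final as the reducing agent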
ROMK primary – modulates human ROMK potassium channel activity; B-score at 10 µM; Tet-inducible ROMK, thallium flux fluorescence; actives lie on both sides; hit rate 2% among 130,000;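 active = signal ratio slope over the read window, or its plate-corrected B-score, at least 3 SD from the plate mean, either direction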;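 also: B-score of the F/F0 ratio slope over 7 to 12 s after thallium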
KCC2 mod – modulators of human KCC2 chloride dependent transport; B-score of Tl+ flux slope (higher = more flux/activation; lower = inhibition) at 10 µM; Q9H2X9; AID 1456; hit rate 2.2% among 190,000; KCC2 cells, thallium flux FluoZin-2 fluorescence;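 active = thallium flux slope and its plate-corrected score both differing from the plate sample mean at a set confidence after two filtering rounds, in either direction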;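 also: slope of fluorescence scaled to starting intensity during 10 to 20 s after thallium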
KCC2 sec1 – KCC2 (human) modulation, secondary assay; shares compounds with KCC2 mod; normalised thallium flux (F/F0 slope) at 10 µM; HEK293-KCC2, thallium flux, FluoZin2 fluorescence; active compounds read high; hit rate 15% among 3,700;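 active = thallium flux slope above the same plate's solvent-only control mean plus 3 SD; inconclusive = the two replicate wells disagree; inactive = no significant difference from solvent-only control wells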
KCC2 bumet counter – thallium flux despite bumetanide block in KCC2 cells, secondary assay 3; shares compounds with KCC2 mod; HEK293-KCC2 + bumetanide/ouabain, thallium flux FluoZin2; active compounds read high; normalized thallium flux at 10 µM; hit rate 49% among 3,700; AID 1714;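 active = thallium entry rate above the same plate's blocked-transporter control wells by more than 3 SD; inconclusive = the two repeat wells disagree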;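 also: raw slope of fluorescence over initial fluorescence between 10 and 20 s after thallium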
KCC2 secondary2 – confirmation of human KCC2 transport modulators; shares compounds with KCC2 mod; HEK293-KCC2, thallium flux FluoZin2 fluorescence; actives lie on both sides; F/F0 rise rate, 10–20 s post-thallium; normalized thallium flux at 10 µM; hit rate 23% among 3,700; AID 1715;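 active = thallium flux slope more than 3 SD above or below the plate's solvent-only control mean, mostly below; inconclusive = the two repeat wells disagreed; inactive = no significant shift from solvent-only controls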;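 also: raw slope with 0.1% DMSO as baseline and bumetanide as block control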
HEK counter1 – counter-screen for KCC2 modulators: effect in parental HEK293 cells; hit rate 46% among 3,700; thallium flux FluoZin2, ouabain; baseline-ratio fluorescence slope, 10–20 s after thallium; thallium flux rate (normalised fluorescence) at 10 µM; AID 1716; shares compounds with KCC2 mod;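 active = thallium flux rate significantly above the same plate's solvent-only control wells, beyond their mean plus 3 SD; inconclusive = the two replicate wells gave conflicting results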
KCC2 retest ouab – confirmation of human KCC2 modulators with ouabain; shares compounds with KCC2 mod; raw Tl+ flux slope (below DMSO = inhibition, above = activation) at 10 µM; AID 1717; HEK293-KCC2, thallium flux FluoZin2 fluorescence; bidirectional: low = inhibitor, high = activator; hit rate 48% among 3,700;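 active = thallium flux slope beyond 3 SD from same-plate DMSO control mean in most replicates, usually higher, sometimes lower; inconclusive = repeat tests gave conflicting results; inactive = no significant difference from controls in most replicates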;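 also: slope of initial-normalized fluorescence between seconds 10 and 20 after thallium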
HEK293 Tl flux2 – acts in parental HEK cells, second KCC2 counter-screen; shares compounds with KCC2 mod; thallium flux slope at 10 µM; AID 1718; hit rate 33% among 3,700; HEK293 parental, thallium flux FluoZin-2 fluorescence slope;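 active = thallium flux slope above the same plate's solvent-control mean plus 3 SD in both duplicate wells; inconclusive = duplicate wells that disagreed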;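 also: run without ouabain in cells lacking the KCC2 cotransporter; slope of fluorescence scaled to its starting value between 10 and 20 s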
* = called active by the depositor; ? = inconclusive; nt = no result shown.

SMILES	Mdm2 ligase inh	p97 ATPase inh	PKD1 kinase inh	Redox H2O2 prof	ROMK primary	KCC2 mod	KCC2 sec1	KCC2 bumet counter	KCC2 secondary2	HEK counter1	KCC2 retest ouab	HEK293 Tl flux2
Cc1cc2cc(C(c3nnnn3Cc3ccccc3)N3CCc4ccccc43)c(=O)[nH]c2cc1C (centres undefined)	-22	3	-4	2	0.74	nt	0.013	0.0042	0.027	0.0072	0.014*	0.01
C/C(=N\NC(=S)NCc1ccccc1)c1ccc(C)o1	-13	-2	4	-1	1.4	5.4*	0.0061	0.015*	0.029	0.012*	?	0.011
CC1=CN2C(=N)/C(=C/c3ccc(Sc4ccc(C)cc4)o3)C(=O)N=C2S1	20	1	2	0	0.076	16*	0.0068	0.03*	?	0.042*	0.032*	0.021*
CCn1c2ccc(C)cc2c2nnc(NN)nc21	5	0	11	-1	-0.59	-6.9*	0.01	?	0.034	0.0075	0.023	0.011
CCCN(CC1CC1)C(=S)NC(=O)c1ccc(S(=O)(=O)N2CCOCC2)cc1	-13	-3	-7	0	-1.1	5.6*	0.018	0.019*	0.033	0.017*	0.024*	0.018*
COc1ccc(N/C(N)=N/c2nc(CSc3ccc(C)cc3)cc(=O)[nH]2)cc1	-19	-3	8	0	0.6	nt	0.015	0.004	0.031	0.0076	0.015	0.011
O=c1c2sccc2[nH]c(=S)n1Cc1ccccc1	-23	8	-4	0	1.1	68*	0.0088	0.11*	0.084*	0.086*	0.094*	0.079*
CC(=O)N1CCCc2cc(S(=O)(=O)N(C)Cc3ccccc3)ccc21	2	-5	-8	1	nt	-4*	0.007	0.0065	0.033	0.0045	?	0.011
O=c1c2ccccc2nnn1Cc1ccccn1	-11	7	-19	2	0.64	-5*	0.011	?	0.033	0.0076	0.022	0.01
COc1ccc(OC)c2sc(NNC(=O)COc3ccccc3)nc12	-16	-4	-4	-1	0.2	3.4*	0.0074	0.012*	0.031	0.011*	?	0.013*
CN(C)c1ccc(C(=O)Nc2nnc(-c3ccc(Cl)cc3)o2)cc1	-3	5	-7	-2	nt	20*	0.007	0.06*	0.046*	0.054*	0.051*	0.026*
CC(/C=C/c1ccco1)=N\NC(=O)c1cc(C)[nH]n1	-14	4	4	2	nt	nt	nt	nt	nt	nt	nt	nt
O=C(NC(=S)N1CCN(c2ccccn2)CC1)c1ccccc1	-1	3	6	6	0.12	17*	0.0062	0.043*	0.035	0.03*	0.039*	0.019*
O=S(=O)(Nc1cccc2ncccc12)c1cccs1	-7	6	2	0	nt	29*	0.025*	0.069*	0.037*	0.027*	0.048*	0.019*
CCOC(=O)CSc1nc(-c2ccccc2)ns1	-6	1	-8	0	0.32	0.41	nt	nt	nt	nt	nt	nt
CN(C)c1ccc(/C=C/C(=O)c2ccccc2O)cc1	-33	1	-9	-1	1.3	0.67	nt	nt	nt	nt	nt	nt
COc1cccc(/C=C/C(=O)OCC(=O)Nc2ccc(Cl)c(S(=O)(=O)N(C)C)c2)c1OC	-14	-2	-3	0	-0.046	-1.6	nt	nt	nt	nt	nt	nt
CCN(CC)C(=O)CCSc1nnc(-c2ccncc2)o1	-7	3	-17	-1	0.84	0.13	nt	nt	nt	nt	nt	nt
Nc1c(C(=O)c2ccccc2)sc2nsc(SCCN3CCCC3)c12	-15	3	nt	nt	nt	4.2*	0.006*	0.0072	0.03	0.0074	0.014*	0.01
CC1CCCC(C)N1c1nnc(NC(=O)c2cc(-c3ccc(Br)cc3)on2)s1 (centres undefined)	-9	-7	1	-3	nt	12*	0.0087	0.02*	0.028	0.011*	?	?
S=c1[nH]nc(C2CCCCC2)n1/N=C/C=C/c1ccccc1	-12	-2	-4	2	0.99	7.7*	0.0068	0.037*	0.046*	0.034*	0.032*	0.031*
COc1cccc(C(=O)NC(=S)Nc2ccc(Cl)cc2C(=O)O)c1	-7	6	nt	nt	nt	-1.2	nt	nt	nt	nt	nt	nt
CO[C@H]1C[C@@H]2CC[C@@H](C)[C@@](O)(O2)C(=O)C(=O)N2CCCC[C@H]2C(=O)O[C@H]([C@H](C)C[C@@H]2CC[C@@H](O)[C@H](OC)C2)CC(=O)[C@H](C)C=C(C)[C@@H](O)[C@@H](OC)C(=O)[C@H](C)C[C@H](C)C=CC=CC=C1C	-12	nt	nt	nt	nt	-0.83	0.0069	0.0045	0.029	0.0077	0.019	0.011
CCOC(=O)N1N=C(c2ccc(C)cc2)CC1(O)C(F)(F)F (centres undefined)	0	2	-4	1	nt	1.5	nt	nt	nt	nt	nt	nt
Cc1ccc(-c2oc3ccccc3c(=O)c2OCC(=O)O)cc1	-4	5	-8	0	-0.84	0.028	nt	nt	nt	nt	nt	nt
SMILES	Mdm2 ligase inh	p97 ATPase inh	PKD1 kinase inh	Redox H2O2 prof	ROMK primary	KCC2 mod	KCC2 sec1	KCC2 bumet counter	KCC2 secondary2	HEK counter1	KCC2 retest ouab	HEK293 Tl flux2
CC(C)=CCN1CCN(Cc2cc(CC(C)C)n[nH]2)CC1CCO (centres undefined)	-13	6	nt	nt	nt	1.4	nt	nt	nt	nt	nt	nt
COc1ccc(/C=C/c2ccncc2)cc1	nt	0	-10	2	nt	0.48	nt	nt	nt	nt	nt	nt
CCc1ccc(C2C(C#N)=C(N)SC(N)=C2C#N)s1	-2	3	-5	2	-1.9	-1.7	nt	nt	nt	nt	nt	nt
O=C(CN1C(=O)NC2(CCCCCC2)C1=O)N1CCC(Cc2ccccc2)CC1	nt	-4	-5	2	-1.6	-4.9*	0.0081	0.025*	?	0.012*	0.017*	0.01
S=C(Nc1ccccc1)N1CCCCCCC1	3	3	2	0	0.16	-0.0071	nt	nt	nt	nt	nt	nt
Cc1nc(C(=O)NNC(=O)c2ccc(Cl)cc2)c(C(F)(F)F)o1	-12	4	nt	nt	-1.1	17*	0.0055	0.03*	0.039*	0.024*	0.035*	0.02*
